Results on 6 compounds are retold here after ChEMBL document CHEMBL1155950, “Novel amidino-substituted thienyl- and furylvinylbenzimidazole: derivatives and their photochemical conversion into corresponding diazacyclopenta[c]fluorenes. synthesis, interactions with DNA and RNA, and antitumor evaluation. 4” (J Med Chem, 2008).

The species entered for experiment [1] is Bos taurus. Kind of experiment: Inhibition of calf thymus topoisomerase 1-mediated supercoiled plasmid pCI DNA relaxation activity at 10 uM after 30 mins by gel electrophoresis. A digest of the protocol:
(§1)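 Calf thymus topoisomerase I (8 U) with 0.8 µg negatively supercoiled pCI plasmid in relaxation buffer (10 mM Tris-HCl pH 7.5, 175 mM KCl, 5 mM MgCl2, 0.1 mM EDTA, 2.5% glycerol), ± test agent, 37 °C for 30 min. Stopped with SDS, then proteinase K digestion and phenol/chloroform/isoamyl alcohol extraction. Split onto 1% agarose gels with or without 0.5 µg/mL ethidium bromide. Nicked, relaxed and supercoiled bands viewed under UV.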

For experiment [2], the species on record is Bos taurus. Nature of the experiment: Inhibition of calf thymus topoisomerase 1 assessed as induction of supercoiled plasmid pCI DNA nicking at 10 uM after 30 mins by gel electrophoresis. A digest of the protocol:
as §1

The species named for experiment [3] is Bos taurus. Nature of the experiment: Inhibition of calf thymus topoisomerase 1 assessed as induction of supercoiled plasmid pCI DNA nicking at 100 uM after 30 mins by gel electrophoresis. A digest of the protocol: as §1
The next experiment concerns HEp-2. Nature of the experiment: Antiproliferative activity against human Hep2 cells after 72 hrs by MTT assay. The experiment is classed as functional, cell-based. As to conditions: HEp-2, 72 h. A digest of the protocol:
(§2)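 Monolayer cultures in DMEM with 10% FBS, 2 mM L-glutamine, penicillin and streptomycin, at 37 °C in 5% CO2. Seeded at 1 × 10⁴ to 3 × 10⁴ cells/mL on day 0. Compounds added at 10^-8 to 10^-4 M, then 72 h. MTT read-out, quadruplicate in three experiments, with a solvent control. IC50 by linear regression of percent growth around 50%.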
(Formazan colour is commonly taken as a measure of viable cells.)

The next experiment concerns SW-620. Kind of experiment: Antiproliferative activity against human SW620 cells after 72 hrs by MTT assay. Format: functional, cell-based. To be noted: SW-620, 72 h. A digest of the protocol: as §2
In experiment [4] the test system is MIA PaCa-2. Nature of the experiment: Antiproliferative activity against human MiaPaCa2 cells after 72 hrs by MTT assay. The experiment is classed as functional, cell-based. To be noted: MIA PaCa-2, 72 h. A digest of the protocol: as §2
The subject of experiment [5] is HeLa. Kind of experiment: Antiproliferative activity against human HeLa cells after 72 hrs by MTT assay. Format: functional, cell-based. A digest of the protocol: as §2
The next experiment has as its system MCF7. Kind of experiment: Antiproliferative activity against human MCF7 cells after 72 hrs by MTT assay. Format: functional, cell-based. As to conditions: MCF7, 72 h. A digest of the protocol:
as §2

A short description of experiment [6]: Antiproliferative activity against human WI38 cells after 72 hrs by MTT assay. Format: cell-based. As to conditions: WI-38, 72 h.
In experiment [7] the test system is DNA. Kind of experiment: Binding affinity to calf thymus DNA at 0.2 of [compound]/[calf thymus DNA] at pH 7.0 by thermal denaturation assay. Format: nucleic-acid assay. To be noted: Bos taurus. A digest of the protocol:
(§3)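 Absorbance at 260 nm followed against temperature for free polynucleotide and complexes, in Na cacodylate buffer pH 7.0, I = 0.05 mol dm^-3. Ligand absorbance subtracted and curves normalized. Tm taken from the first-derivative maximum or by tangent method. ΔTm = Tm(complex) − Tm(free), average of at least two runs, error ±0.5 °C.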

Experiment [8] deals with DNA. Nature of the experiment: Binding affinity to calf thymus DNA at 0.1 of [compound]/[calf thymus DNA] at pH 7.0 by thermal denaturation assay. Format: nucleic-acid assay. To be noted: Bos taurus. A digest of the protocol: as §3
The test system of experiment [9] is DNA. Kind of experiment: Binding affinity to calf thymus DNA at 0.3 of [compound]/[calf thymus DNA] at pH 7.0 by thermal denaturation assay. Format: nucleic-acid assay. As to conditions: Bos taurus. A digest of the protocol:
as §3

The subject of a further experiment is Nucleic Acid. Kind of experiment: Binding affinity to polyA-polyU double stranded RNA at 0.3 of [compound]/[double stranded polynucleotide] at pH 7.0 by thermal denaturation assay. The experiment is classed as nucleic-acid assay. A digest of the protocol:
as §3

Experiment [10] deals with DNA. Kind of experiment: Binding affinity to calf thymus DNA at pH 7.0 by fluorimetric titration. Format: nucleic-acid assay. As to conditions: Bos taurus. A digest of the protocol:
(§4)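 Polynucleotide, given as phosphate concentration, added in portions to the compound in Na cacodylate buffer pH 7.0, I = 0.05 mol dm^-3, with polynucleotide in high excess. Emission recorded 350–550 nm, absorbance below 0.05 at excitation. Ks and n from nonlinear least-squares Scatchard fits. log K recalculated at fixed n = 0.2.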

Experiment [11] can be described thus: Binding affinity to polyA-polyU double stranded RNA at pH 7.0 by fluorimetric titration. A digest of the protocol: as §4
In experiment [12] the test system is MIA PaCa-2. Kind of experiment: Cell cycle arrest in human MiaPaCa2 cells assessed as accumulation at G2/M phase at 10 uM after 48 hrs by flow cytometry. Format: functional. A digest of the protocol: (§5)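 2 × 10⁵ cells per well, compound (10 µM) added after 24 h, then 24, 48 or 72 h. Floating and attached cells pooled, fixed in 70% ethanol and kept at −20 °C. Stained with PI 1 µg/mL plus RNase A 0.2 µg/µL. 20 000 events by flow cytometry, phase percentages from DNA histograms. Duplicates, repeated at least twice.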
On the technique in general: A flow cytometer gives signals particle by particle.

In experiment [13] the test system is MIA PaCa-2. Kind of experiment: Cell cycle arrest in human MiaPaCa2 cells assessed as accumulation at G1/G0 phase at 10 uM after 48 hrs by flow cytometry. Format: functional. A digest of the protocol:
as §5

For experiment [14], the system named is MIA PaCa-2. Nature of the experiment: Cell cycle arrest in human MiaPaCa2 cells assessed as accumulation at G1/G0 phase at 10 uM after 24 hrs by flow cytometry. The experiment is classed as functional. A digest of the protocol: as §5
In experiment [15] the test system is HeLa. Kind of experiment: Induction of apoptosis in human HeLa cells at 10 uM after 72 hrs by annexin V assay. Format: functional. A digest of the protocol:
(§6)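 2 × 10⁴ cells per well, compounds added after 24 h, exposure 72 h. Floating and attached cells collected, washed and stained with annexin-V-fluorescein plus PI in Hepes buffer, then counted by fluorescence microscopy. Annexin-V-positive cells scored apoptotic, annexin-V/PI-positive scored necrotic. Apoptotic percentage taken relative to total cells.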

For experiment [16], the system named is MIA PaCa-2. Kind of experiment: Cell cycle arrest in human MiaPaCa2 cells assessed as accumulation at S phase at 10 uM after 72 hrs by flow cytometry. The experiment is classed as functional. A digest of the protocol:
as §5

For experiment [17], the species on record is Bos taurus. Kind of experiment: Inhibition of calf thymus topoisomerase 1-mediated supercoiled plasmid pCI DNA relaxation activity at 200 uM after 30 mins by gel electrophoresis. A digest of the protocol:
(§7)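 Calf thymus topoisomerase I (8 U) with 0.8 µg supercoiled pCI in Tris-HCl pH 7.5 buffer with 175 mM KCl, 5 mM MgCl2, 0.1 mM EDTA and 2.5% glycerol, 37 °C for 30 min. Stopped with SDS, then proteinase K at 37 °C for 15 min and phenol/chloroform extraction. Run on 1% agarose with or without 0.5 µg/mL EtBr and viewed under UV.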

Experiment [18] has as its system MIA PaCa-2. Kind of experiment: Cell cycle arrest in human MiaPaCa2 cells assessed as accumulation at sub G1 phase at 10 uM after 72 hrs by flow cytometry. Format: functional. A digest of the protocol: as §5
Experiment [19] relates to MIA PaCa-2. Nature of the experiment: Cell cycle arrest in human MiaPaCa2 cells assessed as accumulation at sub G1 phase at 10 uM after 48 hrs by flow cytometry. The experiment is classed as functional. A digest of the protocol:
as §5

Experiment [20] concerns HeLa. Nature of the experiment: Induction of apoptosis in human HeLa cells at 5 uM after 72 hrs by annexin V assay. Format: functional. A digest of the protocol: as §6
For experiment [21], the system named is MIA PaCa-2. Nature of the experiment: Cell cycle arrest in human MiaPaCa2 cells assessed as accumulation at sub G1 phase at 10 uM after 24 hrs by flow cytometry. Format: functional. A digest of the protocol: as §5
For experiment [22], the system named is MIA PaCa-2. Nature of the experiment: Cell cycle arrest in human MiaPaCa2 cells assessed as accumulation at G2/M phase at 10 uM after 72 hrs by flow cytometry. The experiment is classed as functional. A digest of the protocol:
as §5

Experiment [23] has as its system MIA PaCa-2. Nature of the experiment: Cell cycle arrest in human MiaPaCa2 cells assessed as accumulation at S phase at 10 uM after 24 hrs by flow cytometry. The experiment is classed as functional. A digest of the protocol: as §5
Experiment [24] relates to MIA PaCa-2. Kind of experiment: Cell cycle arrest in human MiaPaCa2 cells assessed as accumulation at G2/M phase at 10 uM after 24 hrs by flow cytometry. The experiment is classed as functional. A digest of the protocol: as §5
The subject of experiment [25] is MIA PaCa-2. Kind of experiment: Cell cycle arrest in human MiaPaCa2 cells assessed as accumulation at G1/G0 phase at 10 uM after 72 hrs by flow cytometry. Format: functional. A digest of the protocol:
as §5

Experiment [26] deals with MIA PaCa-2. Kind of experiment: Induction of apoptosis in human MiaPaCa2 cells at 10 uM after 72 hrs by annexin V assay. The experiment is classed as functional. A digest of the protocol: as §6
In experiment [27] the test system is MIA PaCa-2. Nature of the experiment: Induction of apoptosis in human MiaPaCa2 cells at 5 uM after 72 hrs by annexin V assay. Format: functional. A digest of the protocol: as §6
Experiment [28] deals with MIA PaCa-2. Kind of experiment: Cell cycle arrest in human MiaPaCa2 cells assessed as accumulation at S phase at 10 uM after 48 hrs by flow cytometry. The experiment is classed as functional. A digest of the protocol: as §5
Experiment [29] is described as follows: Binding affinity to polyG-polyC double stranded RNA at pH 7.0 by fluorimetric titration. A digest of the protocol: as §4
For experiment [30], the species on record is Bos taurus. Kind of experiment: Inhibition of calf thymus topoisomerase 1 assessed as induction of supercoiled plasmid pCI DNA nicking at 200 uM after 30 mins by gel electrophoresis. A digest of the protocol:
as §7

Calls of active or inactive are those of the source. No cut-off for these calls is given here.

Turning to `CC[n+]1c(-c2ccccc2)c2cc(N)ccc2c2ccc(N)cc21`, the outcome in the experiment filed under Bos taurus [1] was Active. For the same compound, the outcome in the experiment filed under Bos taurus [2] was inactive.
For `CC[C@@]1(O)C(=O)OCc2c1cc1n(c2=O)Cc2cc3ccccc3nc2-1`, in the experiment filed under Bos taurus [3], the result was Active.
For `C(=C\c1ccco1)/c1nc2ccc(C3=NCCN3)cc2[nH]1`, the IC50 (in general, the concentration that inhibits the measured activity by half) with HEp-2 is 67 µM; in the experiment on SW-620 it was 50 µM; in the experiment on MIA PaCa-2 [4], 51 µM; in the experiment on HeLa [5], 10 µM; in the experiment with MCF7, 9 µM; in experiment [6], more than 100 µM.
As for `N=C(NC1CCCCC1)c1ccc2nc(/C=C/c3ccco3)[nH]c2c1`, the IC50 was 65 µM with HEp-2; more than 100 µM with SW-620; 78 µM in the experiment on MIA PaCa-2 [4]; 6 µM with HeLa [5]; 19 µM in the experiment with MCF7; more than 100 µM in [6]. The ΔTm (in general, the shift of the melting midpoint relative to a reference) with DNA [7] was found to be 1.6 °C; in the experiment on DNA [8], 1 °C; in the experiment on DNA [9], 1.5 °C; in the experiment on Nucleic Acid, 1.6 °C. Also, the log K with DNA [10] was 5.2.
Turning to `C(=C\c1cccs1)/c1nc2ccc(C3=NCCN3)cc2[nH]1.Cl`, the values for the log K (in [11]; in experiment [29]; with DNA [10]) were 5.8, 5.6 and 5, respectively. Further, the IC50 turned out to be 11 µM in the experiment on HEp-2; 11 µM in the experiment with SW-620; 10 µM with MIA PaCa-2 [4]; 5 µM with HeLa [5]; 3 µM in the experiment on MCF7; 29 µM in [6]. The Activity in the experiment with MIA PaCa-2 [12] was 20%; in the experiment with MIA PaCa-2 [13] it was 49%; in the experiment with MIA PaCa-2 [14], 39%; in the experiment with HeLa [15] it was 14%; in the experiment with MIA PaCa-2 [16], 26%; in the experiment with MIA PaCa-2 [18], 3%. Moreover, the Activity is recorded as 1% in the experiment with MIA PaCa-2 [19]; 8% in the experiment on HeLa [20]; 1% in the experiment on MIA PaCa-2 [21]; 19% in the experiment on MIA PaCa-2 [22]; 42% with MIA PaCa-2 [23]; 19% in the experiment on MIA PaCa-2 [24]. The Activity is 55% in the experiment with MIA PaCa-2 [25], 4% with MIA PaCa-2 [26], 2% in the experiment with MIA PaCa-2 [27] and 31% in the experiment with MIA PaCa-2 [28]. Moreover, the ΔTm was determined as 1.3 °C in the experiment on DNA [7], 1.3 °C in the experiment on DNA [8], 1.4 °C in the experiment on DNA [9] and 2.2 °C with Nucleic Acid. Further, the outcome in the experiment listed under Bos taurus [17] and in the experiment listed under Bos taurus [30] was Active.
On to `N=C(N)c1ccc2nc(/C=C/c3ccco3)[nH]c2c1`, for which the IC50 in the experiment with HEp-2 was 19 µM; with SW-620, 16 µM; in the experiment on MIA PaCa-2 [4] it was more than 100 µM; in the experiment on HeLa [5] it was 4 µM; in the experiment on MCF7, 12 µM; in [6], more than 100 µM.
